Reference: paper PMC7409366 (Bioorganic chemistry, 2020)
Like-named read-outs stand apart in the source and are kept apart here.

Legend:
human neutrophils [1] = test: Desensitization of human neutrophil chemotaxis toward WKYMVm; type: cell-based; conditions: 0.5 h, read-out: Chemotaxis IC50
[2] = system: CFA-induced rheumatoid arthritis in rats; test: Incapacitance test in CFA-induced rheumatoid arthritis; type: in vivo, rat; conditions: for Δ Weight (incapacitance test): day 14 after CFA
[3] = system: CFA-induced rheumatoid arthritis in rats; test: Paw pressure test in CFA-induced rheumatoid arthritis; type: in vivo, rat
FPR2 [4] = biological target: T1, FPR2 (Homo sapiens, UniProt P25090); test: Ca2+ mobilization in FPR2-transfected HL60 cells; type: cell-based
T1 sequence (P25090 1-351): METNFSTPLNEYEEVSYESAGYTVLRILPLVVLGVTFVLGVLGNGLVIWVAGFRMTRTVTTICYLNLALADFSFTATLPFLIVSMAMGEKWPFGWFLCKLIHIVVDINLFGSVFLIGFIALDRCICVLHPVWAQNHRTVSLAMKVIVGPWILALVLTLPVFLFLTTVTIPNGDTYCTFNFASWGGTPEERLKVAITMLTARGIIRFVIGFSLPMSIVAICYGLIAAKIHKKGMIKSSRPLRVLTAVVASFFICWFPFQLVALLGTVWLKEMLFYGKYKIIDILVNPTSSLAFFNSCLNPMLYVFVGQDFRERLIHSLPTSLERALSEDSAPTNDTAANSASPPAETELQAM

human neutrophils [5] = test: Human neutrophil chemotaxis; type: cell-based; conditions: read-out: Chemotaxis EC50
Summary of the method: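 Neutrophils from healthy-donor blood purified by dextran sedimentation, Histopaque 1077 gradient and hypotonic red-cell lysis, then washed twice into Ca/Mg-free HBSS; preparations >95% pure by light microscopy and >98% viable by trypan blue.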

FPR1 [6] = biological target: T2, FPR1 (Homo sapiens, UniProt P21462); test: Ca2+ mobilization in FPR1-transfected HL60 cells; type: cell-based
T2 sequence (P21462 1-350): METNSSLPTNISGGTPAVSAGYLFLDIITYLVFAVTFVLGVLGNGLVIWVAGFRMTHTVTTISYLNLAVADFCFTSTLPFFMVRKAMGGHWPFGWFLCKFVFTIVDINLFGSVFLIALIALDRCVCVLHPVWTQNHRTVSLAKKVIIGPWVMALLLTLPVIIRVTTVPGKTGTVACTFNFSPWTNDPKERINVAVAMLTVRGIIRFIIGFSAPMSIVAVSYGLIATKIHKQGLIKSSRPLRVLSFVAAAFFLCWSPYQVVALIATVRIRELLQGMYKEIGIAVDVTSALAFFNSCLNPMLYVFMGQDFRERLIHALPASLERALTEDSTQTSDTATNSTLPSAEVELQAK

[7] = system: collagen-induced arthritis and antigen-induced arthritis; conditions: 30 mg/kg i.p., mice, both models; cited from earlier work
FPR2 [8] = biological target: T1, FPR2; conditions: read-out: FPR2 EC50; EC10; cited from earlier work
FPR1 [9] = biological target: T2, FPR1; conditions: read-out: FPR1 EC50; EC10; cited from earlier work
FPR3 = conditions: read-out: FPR3 EC50; EC10; cited from earlier work

COc1cccc(-c2cc(C#N)c(=O)n(CC(=O)Nc3ccc(Br)cc3)c2C)c1 [Compound 2a, N-(4-Bromophenyl)-2-[3-cyano-5-(3-methoxyphenyl)-6-methyl-2-oxopyridin-1(2H)-yl]acetamide]
IC50 (human neutrophils [1]): 6.1 ± 1.1 µM
effect on postural unbalance (incapacitance test) ([2]; 10 and 30 mg/kg p.o., between 15 and 60 min after administration): significantly reduced the postural unbalance
effect on pain threshold (paw pressure test) ([3]; 10 mg/kg p.o., day 14 after CFA): effective between 30 and 60 min
pain threshold (paw pressure test) ([3]; 30 mg/kg p.o., day 14 after CFA, 15 to 45 min, CFA + vehicle 37.5 ± 1 g): 63.3 ± 2 g
preference for FPR2 versus FPR1 (FPR2 [4]; ratio of EC50 values): 10 fold
EC50 (human neutrophils [5]): 20 ± 4 nM

COc1ccc(-c2cc(C#N)c(=O)n(CC(=O)Nc3ccc(Br)cc3)c2C)cc1 [Compound 2b, N-(4-Bromophenyl)-2-[3-cyano-5-(4-methoxyphenyl)-6-methyl-2-oxopyridin-1(2H)-yl]acetamide]
EC50 (FPR1 [6]): 1 ± 0.2 µM
EC50 (FPR2 [4]): 480 ± 80 nM

COc1ccc(-c2cc(C#N)c(=O)n(CC(=O)Nc3ccc(Br)cc3)c2C)cc1OC [Compound 2c, N-(4-Bromophenyl)-2-[3-cyano-5-(3,4-dimethoxyphenyl)-6-methyl-2-oxopyridin-1(2H)-yl]acetamide]
IC50 (human neutrophils [1]): 18.8 ± 3.2 µM
EC50 (FPR1 [6]): 33.2 ± 4.9 µM
EC50 (FPR2 [4]): 600 ± 200 nM
EC50 (human neutrophils [5]): 60 ± 15 nM

CCOC(=O)c1cc(C#N)c(=O)n(CC(=O)Nc2ccc(Br)cc2)c1C [Compound 2d, 1-[(4-Bromophenylcarbamoyl)-methyl]-5-cyano-2-methyl-6-oxo-1,6-dihydropyridine-3-carboxylic acid ethyl ester]
IC50 (human neutrophils [1]): 8.4 ± 1.2 µM
EC50 (FPR1 [6]; read-out: FPR1-HL60 EC50, Ca2+ mobilization, mean of three independent experiments, N.A. = no activity (efficacy < 20% and EC50 < 50 μM as printed)): 3 µM
EC50 (human neutrophils [5]): 13 ± 1 nM

CCOC(=O)c1cc(C(=O)Nc2cccc(OC)c2)c(=O)n(CC(=O)Nc2ccc(Br)cc2)c1C [Compound 6a, 1-[(4-Bromophenylcarbamoyl)methyl]-5-(3-methoxyphenylcarbamoyl)-2-methyl-6-oxo-1,6-dihydropyridine-3-carboxylic acid ethyl ester]
EC50 (FPR1 [6]): 0.4 ± 0.1 µM
preference for FPR1 (FPR1 [6]; FPR1 versus FPR2 EC50): about 72 fold
EC50 (FPR2 [4]): 28900 ± 2700 nM

CCOC(=O)c1cc(C(=O)Nc2ccc(OC)cc2)c(=O)n(CC(=O)Nc2ccc(Br)cc2)c1C [Compound 6b, 1-[(4-Bromophenylcarbamoyl)methyl]-5-(4-methoxyphenylcarbamoyl)-2-methyl-6-oxo-1,6-dihydropyridine-3-carboxylic acid ethyl ester]
EC50 (FPR1 [6]): 7.9 ± 1.4 µM
EC50 (FPR2 [4]): 16400 ± 3300 nM

COc1cccc(NC(=O)c2cc(-c3ccncc3)c(C)n(CC(=O)Nc3ccc(Br)cc3)c2=O)c1 [Compound 6c, 1-[(4-Bromophenylcarbamoyl)methyl]-2-methyl-6-oxo-1,6-dihydro-[3,4′]bipyridinyl-5-carboxylic acid (3-methoxyphenyl) amide]
EC50 (FPR1 [6]): 1.4 ± 0.4 µM
EC50 (FPR2 [4]): 1800 ± 210 nM

COc1cccc(NC(=O)c2cc(C#N)c(=O)n(CC(=O)Nc3ccc(Br)cc3)c2C)c1 [Compound 9a, 1-[(4-Bromophenylcarbamoyl)methyl]-5-cyano-2-methyl-6-oxo-1,6-dihydro-pyridine-3-carboxylic acid (3-methoxyphenyl) amide]
EC50 (FPR1 [6]): 3.9 ± 1.2 µM
EC50 (FPR2 [4]): 310 ± 90 nM

COc1ccc(NC(=O)c2cc(C#N)c(=O)n(CC(=O)Nc3ccc(Br)cc3)c2C)cc1 [Compound 9b, 1-[(4-Bromophenylcarbamoyl)methyl]-5-cyano-2-methyl-6-oxo-1,6-dihydro-pyridine-3-carboxylic acid (4-methoxyphenyl) amide]
EC50 (FPR1 [6]): 0.96 ± 0.39 µM
EC50 (FPR2 [4]): 440 ± 120 nM

CCCn1ccc(=O)n(CC(=O)Nc2ccc(Br)cc2)c1=O [Compound 11d, N-(4-Bromophenyl)-2-(2,6-dioxo-3-propyl-3,6-dihydropyrimidin-1(2H)-yl)acetamide]
EC50 (FPR1 [6]): 5.5 ± 1.6 µM
EC50 (FPR2 [4]): 4100 ± 1300 nM

CC(C)c1c(NC(=O)Nc2ccc(Cl)cc2)c(=O)n(-c2ccccc2)n1C [Cpd43]
effect on arthritis disease severity [7]: significantly reduced disease severity

COc1cccc(Nc2c(C(C)=O)c(C)nn(CC(=O)Nc3ccc(Br)cc3)c2=O)c1 [EC10]
Δ Weight (incapacitance test) ([2]; 10 and 30 mg/kg p.o., 15 to 60 min, CFA + vehicle 62.8 ± 3.1 g): 40.2 ± 1.1 g
effect on pain threshold (paw pressure test) ([3]; 10 and 30 mg/kg p.o., between 15 and 60 min, similar efficacy as EC3): increased the pain threshold
EC50 (FPR2 [8]): 170 nM
EC50 (FPR1 [9]): 45 nM
EC50 (FPR3): 210 nM

CC(C)Cc1ccc(C(C)C(=O)O)cc1 (centres unmarked) [Ibuprofen, ibuprofen, reference compound]
Δ Weight (incapacitance test) ([2]; 100 mg kg−1 p.o., 15 to 30 min, CFA + vehicle 62.6 ± 2.5 g): 34.7 ± 6.1 g
